Reference: ChEMBL document CHEMBL1125450, “Synthesis and in vitro characterization of novel amino terminally modified oxotremorine derivatives for brain muscarinic receptors” (J Med Chem, 1992)

How the values were obtained:
[1] = molecular target: T1, Muscarinic acetylcholine receptor M2 (Rattus norvegicus, UniProt P10980); assay: Compound was evaluated for its binding affinity towards M2 receptor in rat brainstem; type: tissue-based, Brain
T1 sequence (P10980 whole entry): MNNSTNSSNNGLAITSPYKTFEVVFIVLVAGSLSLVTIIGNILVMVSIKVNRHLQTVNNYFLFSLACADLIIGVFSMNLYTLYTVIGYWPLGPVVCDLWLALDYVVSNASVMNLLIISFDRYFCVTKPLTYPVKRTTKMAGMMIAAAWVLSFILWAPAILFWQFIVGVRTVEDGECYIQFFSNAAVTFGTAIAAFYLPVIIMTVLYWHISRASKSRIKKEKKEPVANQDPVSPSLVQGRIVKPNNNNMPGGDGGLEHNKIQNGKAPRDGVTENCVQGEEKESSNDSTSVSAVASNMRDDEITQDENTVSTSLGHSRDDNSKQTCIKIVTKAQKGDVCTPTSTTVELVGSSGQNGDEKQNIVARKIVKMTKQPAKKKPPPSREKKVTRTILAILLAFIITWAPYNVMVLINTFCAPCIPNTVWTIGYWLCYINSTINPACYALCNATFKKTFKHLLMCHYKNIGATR

[2] = molecular target: T2, Muscarinic acetylcholine receptor M1 (Rattus norvegicus, UniProt P08482); assay: Compound was evaluated for its binding affinity towards M1 receptor in rat cortex
T2 sequence (P08482 whole entry): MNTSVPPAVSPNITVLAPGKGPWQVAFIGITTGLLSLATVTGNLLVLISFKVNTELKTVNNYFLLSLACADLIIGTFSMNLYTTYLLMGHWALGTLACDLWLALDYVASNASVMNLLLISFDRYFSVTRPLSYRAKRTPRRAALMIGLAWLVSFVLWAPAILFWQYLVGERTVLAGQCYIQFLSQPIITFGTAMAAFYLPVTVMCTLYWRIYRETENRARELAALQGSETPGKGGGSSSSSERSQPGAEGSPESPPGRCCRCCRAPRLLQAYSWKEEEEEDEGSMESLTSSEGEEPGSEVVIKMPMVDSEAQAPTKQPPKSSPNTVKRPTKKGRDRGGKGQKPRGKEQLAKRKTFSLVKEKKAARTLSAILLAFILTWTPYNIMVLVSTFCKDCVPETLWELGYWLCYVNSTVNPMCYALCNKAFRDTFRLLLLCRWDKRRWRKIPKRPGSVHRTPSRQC

[3] = molecular target: T1, Muscarinic acetylcholine receptor M2; assay: Compound was evaluated for its binding affinity towards muscarinic acetylcholine receptor M2 in rat brainstem; type: tissue-based, Brain
Outline: (§1)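 Rat pons-medulla homogenised 1:200 w/v in 50 mM sodium phosphate, pH 7.4; 0.5 mg tissue with 0.2 nM [3H]QNB and varying unlabeled ligand, 75 min at 25 °C. IC50 corrected to Ki by Cheng-Prusoff.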

[4] = molecular target: T2, Muscarinic acetylcholine receptor M1; assay: Compound was evaluated for its binding affinity towards muscarinic acetylcholine receptor in rat cortex
Outline: (§2)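 Rat fronto-parietal cortex homogenised 1:200 w/v in 50 mM Na-K phosphate, pH 7.4; 0.5 mg tissue competed against [3H]pirenzepine (6 nM) for 1 h at 25 °C, filtered on polyethylenimine-treated GF/B. Nonspecific binding with 10 µM atropine. IC50 converted to Ki by Cheng-Prusoff.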

[5] = molecular target: T3, Muscarinic acetylcholine receptor M2 (Rattus norvegicus) (UniProt P10980); assay: Intrinsic activity against muscarinic acetylcholine receptor M2 in rat striatum (activity expressed as % response of that produced by carbachol); type: functional, tissue-based
T3 sequence (whole entry): T1 sequence (P10980 whole entry)
Outline: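 Dissociated rat striatum prelabeled 45 min at 37 °C with [3H]adenine, then 30 min with 1.5 mM IBMX before 10 µM forskolin plus 100 µM compound for 10 min; stopped with TCA, [3H]cAMP by ion-exchange columns. Inhibition of cAMP scaled to that of 100 µM carbachol (100%).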

[6] = molecular target: T4, Muscarinic acetylcholine receptor M1 (Rattus norvegicus) (UniProt P08482); assay: Intrinsic activity against Muscarinic acetylcholine receptor M1 in rat cortex (activity expressed as % response of that produced by carbachol); type: functional
T4 sequence (whole entry): T2 sequence (P08482 whole entry)
Outline: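 Dissociated male Sprague-Dawley rat cortex, rejuvenated in oxygenated Krebs-Henseleit (final step with 10 mM Li+), labeled 60 min at 37 °C with [3H]inositol. Compound at 1 mM added for 60 min under 95% O2/5% CO2; [3H]inositol 1-phosphate isolated on Dowex. Response scaled to 1 mM carbachol PI hydrolysis (100%).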

[7] = molecular target: T2, Muscarinic acetylcholine receptor M1; assay: Compound was evaluated for its binding affinity towards Muscarinic acetylcholine receptor M1 in rat cortex; outline: as §2
[8] = molecular target: T1, Muscarinic acetylcholine receptor M2; assay: Compound was evaluated for its binding affinity towards Muscarinic acetylcholine receptor M2 in rat brainstem; type: tissue-based, Brain; outline: as §1

Row | Structure (SMILES) | Ki [1] | Ki [2] | Ki [3] | Ki [4] | Response [6] | further results
1 | O=C1CCCN1CC#CC[C@H]1CCCN1 | 2.46 µM | 3.07 µM |  |  |  | 
2 | CCN(C)CC#CCN1CCCC1=O |  |  | 0.813 µM | 2.69 µM | 2.75% | Response [5]: 91.6%
3 | O=C1CCCN1CC#CC[C@@H]1CCCCN1 | 15.8 µM | 27.6 µM |  |  |  | 
4 | CN1CCC[C@H]1CC#CCN1CCCC1=O | 10.8 µM | 10.5 µM |  |  |  | 
5 | CNCC#CCN1CCCC1=O |  |  | 38.1 µM | 65.5 µM | 5.7% | Response [5]: 36.3%
6 | CN1CCC[C@@H]1CC#CCN1CCCC1=O | 5.86 µM | 5.46 µM |  |  |  | 
7 | CN(C)CC#CCN1CCCC1=O |  |  |  |  |  | Ki [7]: 15.9 µM; Ki [8]: 0.926 µM
8 | O=C1CCCN1CC#CCN1CCCC1 [OXOTREMORINE] |  |  | 0.084 µM | 0.196 µM | 13.7% | 
9 | O=C1CCCN1CC#CC[C@H]1CCCCN1 | 0.636 µM | 3.03 µM |  |  |  | 
10 | CN1CCCC[C@@H]1CC#CCN1CCCC1=O | 3.66 µM | 1.2 µM |  |  |  | 
11 | O=C1CCCN1CC#CC[C@@H]1CCCN1 | 5.64 µM | 40.5 µM |  |  |  | 
12 | O=C1CCCN1CC#CCN1CCC1 |  |  | 0.0274 µM | 2.25 µM | 46.2% | Response [5]: 105%
13 | CN1CCCC[C@H]1CC#CCN1CCCC1=O | 7.06 µM | 5.38 µM |  |  |  | 
